Active and inactive are the calls of the source. The calls are words filed in the database; no cut-off is given here.

These results are taken from ChEMBL document CHEMBL3243943, “Adrenoceptor blocking agents. 2. 2-(alpha-Hydroxyarylmethyl)-3,3-dimethylaziridines, a new class of selective beta2-adrenoceptor antagonists” (J Med Chem, 1978).

Assay [1] has as its system Felis catus. The experiment in a line: Reversal of epinephrine-induced increase in mean arterial blood pressure in cat at 2.5 mg/kg, iv. The class given is functional.
Assay [2] concerns the target Beta-1 adrenergic receptor (Cavia porcellus, UniProt B0FL73). As to the kind of experiment: Inhibition of beta1-adrenergic receptor in guinea pig auricle assessed as reversal of isoproterenol-induced effect. The following applies: read-out: pA2 (converted).
Assay [3] deals with Beta-2 adrenergic receptor (Cavia porcellus, UniProt Q8K4Z4). As to the kind of experiment: Inhibition of beta2-adrenergic receptor in guinea pig tracheal chain assessed as reversal of isoproterenol-induced effect after 15 mins. More on the design: species or system Trachea. The following applies: read-out: pA2 (converted).
Chain of Beta-2 adrenergic receptor (Q8K4Z4 whole entry): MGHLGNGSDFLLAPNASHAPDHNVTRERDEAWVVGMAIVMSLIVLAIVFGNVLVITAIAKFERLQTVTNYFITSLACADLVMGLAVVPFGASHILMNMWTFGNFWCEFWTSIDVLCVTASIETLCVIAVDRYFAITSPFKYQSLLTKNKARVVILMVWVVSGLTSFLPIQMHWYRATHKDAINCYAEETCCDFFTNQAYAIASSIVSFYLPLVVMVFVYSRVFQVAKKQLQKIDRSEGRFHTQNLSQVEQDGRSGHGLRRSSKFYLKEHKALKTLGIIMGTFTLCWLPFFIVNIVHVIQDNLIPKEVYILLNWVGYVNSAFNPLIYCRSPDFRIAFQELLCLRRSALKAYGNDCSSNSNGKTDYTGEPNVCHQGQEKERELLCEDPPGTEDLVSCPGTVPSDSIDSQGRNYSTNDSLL
Assay [4] has as its system Felis catus. As to the kind of experiment: Reversal of isoproterenol-induced increase in mean arterial blood pressure in cat assessed as pressor phase at 2.5 mg/kg, iv. The class given is functional.
Assay [5] concerns Felis catus. The experiment in a line: Reversal of isoproterenol-induced increase in mean arterial blood pressure in cat assessed as depressor phase at 2.5 mg/kg, iv. It is filed as functional.
In assay [6] the target is Beta-2 adrenergic receptor (Cavia porcellus) (UniProt Q8K4Z4). As to the kind of experiment: Inhibition of beta2-adrenergic receptor in guinea pig tracheal chain assessed as reversal of isoproterenol-induced effect at 5.36 X 10^-9 M to 8.576 X 10^-8 M incubated for 15 mins followed by compound washout measured after 30 to 60 mins. The note with it: Trachea.
Chain of Beta-2 adrenergic receptor (Cavia porcellus) (Q8K4Z4 whole entry, looked up): as the sequence (Q8K4Z4 whole entry) above
A further assay deals with Cavia porcellus. The experiment in a line: Anesthetic effect in guinea pig at 0.1 % by intradermal wheal method. It is filed as functional, organism-based.
Assay [7] has as its target Beta-2 adrenergic receptor (Cavia porcellus) (UniProt Q8K4Z4). As to the kind of experiment: Competitive inhibition of beta2-adrenergic receptor in guinea pig tracheal chain assessed as reversal of isoproterenol-induced effect at 5.36 X 10^-9 M to 8.576 X 10^-8 M after 15 mins. The essentials:
(§1)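 Isolated guinea pig tracheal chain in Krebs bicarbonate Ringer at 36.5 ± 0.5 °C, gassed with O2 containing 5% CO2. Tone raised with acetylcholine, then cumulative isoproterenol (1×10^-5 to 1×10^-4 M) given after 15-min antagonist exposure. pA2 by linear extrapolation; mean ± SE, n experiments.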

Another assay concerns Heart. As to the kind of experiment: Antiarrhythmic activity against guinea pig auricle. The class given is functional, tissue-based. The following applies: Cavia porcellus. The procedure, abridged:
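Electrically driven isolated guinea pig auricles (Dawes method).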

For assay [8], the target named is Beta-2 adrenergic receptor (Cavia porcellus) (UniProt Q8K4Z4). The experiment in a line: Inhibition of beta2-adrenergic receptor in guinea pig tracheal chain assessed as reversal of isoproterenol-induced effect at 3.44 X 10^-8 M to 1.376 X 10^-7 M incubated for 15 mins followed by compound washout measured after 30 to 60 mins. The following applies: Trachea.
Assay [9] has the same target. As to the kind of experiment: Competitive inhibition of beta2-adrenergic receptor in guinea pig tracheal chain assessed as reversal of isoproterenol-induced effect at 3.44 X 10^-8 M to 1.376 X 10^-7 M after 15 mins. The procedure, abridged: as §1
Assay [10] shares this target. As to the kind of experiment: Competitive inhibition of beta2-adrenergic receptor in guinea pig tracheal chain assessed as reversal of isoproterenol-induced effect at 5.868 X 10^-7 M to […] after 15 mins. The procedure, abridged: as §1
Another assay has as its system Trachea. As to the kind of experiment: Cholinolytic activity in guinea pig trachea at 2.94 X 10^-7 M to 1.176 X 10^-6 M in presence of acetylcholine. It is filed as functional, tissue-based. The note with it: Cavia porcellus. The essentials: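 Guinea pig tracheal chain in Krebs bicarbonate Ringer at 36.5 ± 0.5 °C, gassed with O2/5% CO2. Acetylcholine responses examined in presence of test agent.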

A further assay concerns Ileum. The experiment in a line: Cholinolytic activity in guinea pig ileum at 2.94 X 10^-7 M to 1.176 X 10^-6 M in presence of acetylcholine. The note with it: Cavia porcellus. It is filed as functional, tissue-based. The essentials: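 Isolated guinea pig ileum in oxygenated Tyrode solution at 36.5 ± 0.5 °C. Acetylcholine used as spasmogen; antagonism of contraction by test agent assessed.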

In assay [11] the target is Beta-2 adrenergic receptor (Cavia porcellus) (UniProt Q8K4Z4). The experiment in a line: Inhibition of beta2-adrenergic receptor in guinea pig tracheal chain assessed as reversal of isoproterenol-induced effect at 5.868 X 10^-7 M to […] incubated for 15 mins followed by compound washout measured after 30 to 60 mins. The note with it: Trachea.
For assay [12] the target is unchanged. The experiment in a line: Inhibition of beta2-adrenergic receptor in guinea pig tracheal chain assessed as reversal of isoproterenol-induced effect at 1.376 X 10^-7 M to 2.752 X 10^-7 M incubated for 15 mins followed by compound washout measured after 30 to 60 mins. The following applies: Trachea.
The target is the same in assay [13]. As to the kind of experiment: Competitive inhibition of beta2-adrenergic receptor in guinea pig tracheal chain assessed as reversal of isoproterenol-induced effect at 1.376 X 10^-7 M to 2.752 X 10^-7 M after 15 mins. The essentials:
as §1

Chain of Beta-1 adrenergic receptor (B0FL73 whole entry): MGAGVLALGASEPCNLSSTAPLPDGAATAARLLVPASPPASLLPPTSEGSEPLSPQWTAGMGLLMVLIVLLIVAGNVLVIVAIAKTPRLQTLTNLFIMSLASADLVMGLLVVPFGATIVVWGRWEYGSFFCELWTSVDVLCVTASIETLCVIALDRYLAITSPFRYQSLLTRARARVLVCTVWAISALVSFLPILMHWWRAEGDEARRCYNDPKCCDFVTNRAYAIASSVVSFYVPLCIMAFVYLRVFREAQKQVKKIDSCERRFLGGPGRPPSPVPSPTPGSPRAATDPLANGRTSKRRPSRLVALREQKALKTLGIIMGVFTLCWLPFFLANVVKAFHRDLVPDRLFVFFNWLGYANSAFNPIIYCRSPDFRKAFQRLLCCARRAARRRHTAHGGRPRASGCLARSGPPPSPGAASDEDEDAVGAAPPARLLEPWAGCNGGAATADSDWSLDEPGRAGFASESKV

On to `CC1(C)NC1C(O)c1ccccc1` (stereo in doubt; 1a) [listing 1 of 2 here], for which the Activity with Felis catus [1] (2.5 mg/kg) is 0%; with Felis catus [4] (2.5 mg/kg), 20%; in the assay with Felis catus [5] (2.5 mg/kg), -10%. The Kb in [2] is 43.2 µM; in assay [3], 0.0619 µM.
As for `CC1(C)NC1C(O)c1ccc2ccccc2c1` (stereo not drawn), the Activity is 62% in the assay on Felis catus [1], 0% with Felis catus [4] and -33% with Felis catus [5]. Also, the Kb in [2] is 344 µM; in [3], 0.00304 µM. The inhibition result in [6] was “inactive”. For the same molecule, the result in the assay on Cavia porcellus and in the assay with Heart was inactive. Moreover, the inhibition entry in [7] was “Active”.
`CC1(C)NC1C(O)c1ccccc1` (stereo in doubt; 1b) [listing 1 of 2 here]: the inhibition entry in [8] is “inactive”. For the same molecule, the result in the assay with Cavia porcellus and with Heart was inactive. For the same molecule, the inhibition result in assay [9] was “Active”.
On to `CCN(CC)CCOC(=O)c1ccc(N)cc1`, for which the outcome with Cavia porcellus and in the assay on Heart was inactive.
Consider `CC(C)NCC(O)COc1cccc2ccccc12` (stereo not drawn) [PROPRANOLOL], for which the Activity is given as 45% in the assay with Felis catus [1] and -100% in the assay on Felis catus [5]. In the assay on Heart, the outcome was inactive.
In the case of `CC1(C)NC1C(O)c1ccccc1` (stereo in doubt; 1b) [listing 2 of 2 here], the Activity with Felis catus [1] (2.5 mg/kg) was 11.1%; with Felis catus [4] (2.5 mg/kg), 0%; in the assay on Felis catus [5] (2.5 mg/kg) it was 0%. The Kb was 344 µM in assay [2] and 0.0644 µM in [3].
Take `CC1(C)NC1C(O)c1ccc(Cl)c(Cl)c1` (stereo not drawn): the Activity in the assay with Felis catus [1] is given as 0%; with Felis catus [4], -16%; in the assay with Felis catus [5], 0%. The Kb was 17.4 µM in assay [2] and 0.398 µM in assay [3]. For the same molecule, the inhibition result in [10] and in assay [11] was “inactive” in each case. Moreover, the outcome in the assay with Trachea, in the assay on Cavia porcellus, in the assay with Ileum and in the assay on Heart was Active.
Turning to `CC1(C)NC1C(O)c1ccccc1` (stereo in doubt; 1a) [listing 2 of 2 here], the outcome with Cavia porcellus and in the assay with Heart was inactive. The inhibition entry in [12] is “inactive”. For the same molecule, the inhibition entry in assay [13] was “Active”.
